# Experiments:
# Format in all cases: functional
# NCI-H322M [1] = assay: Growth inhibition of human NCI-H322M cells assessed as cell viability at 100 uM incubated for 48 hrs by sulforhodamine B assay; details: read-out: Activity
# ACHN = assay: Growth inhibition of human ACHN cells assessed as cell viability at 0.001 uM incubated for 48 hrs by sulforhodamine B assay relative to control; details: read-out: Activity
# NCI-H23 [2] = assay: Growth inhibition of human NCI-H23 cells incubated for 48 hrs by sulforhodamine B assay; details: NCI-H23, 48 h
# Outline: (§1)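 NCI-60 five-dose SRB assay in RPMI 1640 with 5% FBS, 37 °C, 5% CO2. Compound given at five tenfold dilutions, 0.01–100 µM, for 48 h. Adherent cells fixed with TCA, suspension cells with 16% final TCA. Bound SRB read at 515 nm and growth calculated against time-zero and untreated controls. GI50 taken from dose–response curves as the concentration giving a 50% decrease in net cell growth.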
# CAKI-1 = assay: Growth inhibition of human Caki1 cells assessed as cell viability at 0.001 uM incubated for 48 hrs by sulforhodamine B assay relative to control; details: CAKI-1, 48 h, read-out: Activity
# MDA-MB-468 [3] = assay: Growth inhibition of human MDA-MB-468 cells incubated for 48 hrs by sulforhodamine B assay; details: MDA-MB-468, 48 h; outline: as §1
# LOX IMVI = assay: Growth inhibition of human LOXIMVI cells assessed as cell viability at 1 uM incubated for 48 hrs by sulforhodamine B assay; details: read-out: Activity
# SR = assay: Growth inhibition of human SR cells assessed as cell viability at 0.001 uM incubated for 48 hrs by sulforhodamine B assay relative to control; details: read-out: Activity
# SF-539 [4] = assay: Growth inhibition of human SF539 cells assessed as cell viability at 0.1 uM incubated for 48 hrs by sulforhodamine B assay; details: SF-539, 48 h, read-out: Activity
# Malme-3M = assay: Growth inhibition of human MALME-3M cells assessed as cell viability at 0.1 uM incubated for 48 hrs by sulforhodamine B assay; details: read-out: Activity
# OVCAR-5 = assay: Growth inhibition of human OVCAR5 cells assessed as cell viability at 100 uM incubated for 48 hrs by sulforhodamine B assay; details: OVCAR-5, 48 h, read-out: Activity
# SNB-19 = assay: Growth inhibition of human SNB19 cells assessed as cell viability at 1 uM incubated for 48 hrs by sulforhodamine B assay; details: SNB-19, 48 h, read-out: Activity
# HOP-62 [5] = assay: Growth inhibition of human HOP62 cells assessed as cell viability at 100 uM incubated for 48 hrs by sulforhodamine B assay; details: HOP-62, 48 h, read-out: Activity
# MDA-MB-468 [6] = assay: Growth inhibition of human MDA-MB-468 cells assessed as cell viability at 1 uM incubated for 48 hrs by sulforhodamine B assay; details: MDA-MB-468, 48 h, read-out: Activity
# UACC-62 = assay: Growth inhibition of human UACC62 cells assessed as cell viability at 1 uM incubated for 48 hrs by sulforhodamine B assay; details: UACC-62, 48 h, read-out: Activity
# HOP-62 [7] = assay: Growth inhibition of human HOP62 cells assessed as cell viability at 0.001 uM incubated for 48 hrs by sulforhodamine B assay relative to control; details: HOP-62, 48 h, read-out: Activity
# SK-OV-3 = assay: Growth inhibition of human SKOV3 cells assessed as cell viability at 1 uM incubated for 48 hrs by sulforhodamine B assay; details: SK-OV-3, 48 h, read-out: Activity
# NCI-H322M [8] = assay: Growth inhibition of human NCI-H322M cells assessed as cell viability at 1 uM incubated for 48 hrs by sulforhodamine B assay; details: read-out: Activity
# MOLT-4 = assay: Growth inhibition of human MOLT4 cells assessed as cell viability at 0.1 uM incubated for 48 hrs by sulforhodamine B assay; details: MOLT-4, 48 h, read-out: Activity
# SF-539 [9] = assay: Growth inhibition of human SF539 cells assessed as cell viability at 1 uM incubated for 48 hrs by sulforhodamine B assay; details: SF-539, 48 h, read-out: Activity
# CCRF-CEM [10] = assay: Growth inhibition of human CCRF-CEM cells assessed as cell viability at 0.1 uM incubated for 48 hrs by sulforhodamine B assay; details: read-out: Activity
# SNB-75 = assay: Growth inhibition of human SNB75 cells assessed as cell viability at 0.1 uM incubated for 48 hrs by sulforhodamine B assay; details: SNB-75, 48 h, read-out: Activity
# SF-268 = assay: Growth inhibition of human SF268 cells assessed as cell viability at 100 uM incubated for 48 hrs by sulforhodamine B assay; details: SF-268, 48 h, read-out: Activity
# MDA-MB-231 = assay: Growth inhibition of human MDA-MB-231 cells assessed as cell viability at 100 uM incubated for 48 hrs by sulforhodamine B assay; details: MDA-MB-231, 48 h, read-out: Activity
# NCI-H23 [11] = assay: Growth inhibition of human NCI-H23 cells assessed as cell viability at 0.001 uM incubated for 48 hrs by sulforhodamine B assay relative to control; details: NCI-H23, 48 h, read-out: Activity
# SK-MEL-5 [12] = assay: Growth inhibition of human SK-MEL-5 cells incubated for 48 hrs by sulforhodamine B assay; details: SK-MEL-5, 48 h
# Outline: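 NCI-60 five-dose SRB assay. Cells were exposed for 48 h to tenfold dilutions of 0.01, 0.1, 1, 10 and 100 µM, in RPMI 1640 with 5% FBS. Plates fixed with TCA at the time of drug addition served as the time-zero reference. GI50 is the concentration giving a 50% reduction in net growth. TGI is total growth inhibition. LC50 is a net 50% loss of the initial cells.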
# T47D [13] = assay: Growth inhibition of human T47D cells assessed as cell viability at 0.001 uM incubated for 48 hrs by sulforhodamine B assay relative to control; details: read-out: Activity
# NCI-H23 [14] = assay: Growth inhibition of human NCI-H23 cells assessed as cell viability at 0.1 uM incubated for 48 hrs by sulforhodamine B assay; details: NCI-H23, 48 h, read-out: Activity
# SK-MEL-5 [15] = assay: Growth inhibition of human SK-MEL-5 cells assessed as cell viability at 100 uM incubated for 48 hrs by sulforhodamine B assay; details: SK-MEL-5, 48 h, read-out: Activity
# T47D [16] = assay: Growth inhibition of human T47D cells assessed as cell viability at 0.1 uM incubated for 48 hrs by sulforhodamine B assay; details: read-out: Activity
# CCRF-CEM [17] = assay: Growth inhibition of human CCRF-CEM cells assessed as cell viability at 100 uM incubated for 48 hrs by sulforhodamine B assay; details: read-out: Activity
# [18] = read-out: LC50 (the source's name)
# [19] = read-out: pLC50 (the source's name) (converted)
structure (smiles),measurement,setting,value
CC1=C(C(=O)OCc2ccccc2)C(c2ccc3c(c2)OCO3)n2c(nc3ccccc32)N1 (racemic),viability at 100 µM,NCI-H322M [1],50%
same,viability at 0.001 µM,ACHN,99%
same,GI50,NCI-H23 [2]; read-out: GI50,31.8 µM
same,LC50,NCI-H23 [2]; read-out: LC50,> 100 µM
same,TGI,NCI-H23 [2]; read-out: TGI,> 100 µM
same,GI50,NCI-H23 [2]; read-out: pGI50 (converted),31.6 µM
same,LC50,NCI-H23 [2]; read-out: pLC50 (converted),> 100 µM
same,TGI,NCI-H23 [2]; read-out: pTGI,> 100 µM
same,viability at 0.001 µM,CAKI-1,83%
same,GI50,MDA-MB-468 [3]; read-out: GI50,0.27 µM
same,CC50,MDA-MB-468 [3]; [18],> 100 µM
same,TGI,MDA-MB-468 [3]; read-out: TGI,> 100 µM
same,GI50,MDA-MB-468 [3]; read-out: pGI50 (converted),0.269 µM
same,CC50,MDA-MB-468 [3]; [19],> 100 µM
same,TGI,MDA-MB-468 [3]; read-out: pTGI,> 100 µM
same,viability at 1 µM,LOX IMVI,35%
same,viability at 0.001 µM,SR,84%
same,viability at 0.1 µM,SF-539 [4],92%
same,viability at 0.1 µM,Malme-3M,87%
same,viability at 100 µM,OVCAR-5,51%
same,viability at 1 µM,SNB-19,35%
same,viability at 100 µM,HOP-62 [5],31%
same,viability at 1 µM,MDA-MB-468 [6],-9%
same,viability at 1 µM,UACC-62,29%
same,viability at 0.001 µM,HOP-62 [7],91%
same,viability at 1 µM,SK-OV-3,27%
same,viability at 1 µM,NCI-H322M [8],48%
same,viability at 0.1 µM,MOLT-4,99%
same,viability at 1 µM,SF-539 [9],13%
same,viability at 0.1 µM,CCRF-CEM [10],98%
same,viability at 0.1 µM,SNB-75,79%
same,viability at 100 µM,SF-268,9%
same,viability at 100 µM,MDA-MB-231,49%
same,viability at 0.001 µM,NCI-H23 [11],93%
same,GI50,SK-MEL-5 [12]; read-out: GI50,0.54 µM
same,CC50,SK-MEL-5 [12]; [18],> 100 µM
same,TGI,SK-MEL-5 [12]; read-out: TGI,> 100 µM
same,GI50,SK-MEL-5 [12]; read-out: pGI50 (converted),0.537 µM
same,CC50,SK-MEL-5 [12]; [19],> 100 µM
same,TGI,SK-MEL-5 [12]; read-out: pTGI,> 100 µM
same,viability at 0.001 µM,T47D [13],82%
same,viability at 0.1 µM,NCI-H23 [14],92%
same,viability at 100 µM,SK-MEL-5 [15],35%
same,viability at 0.1 µM,T47D [16],93%
same,viability at 100 µM,CCRF-CEM [17],18%

# — ChEMBL document CHEMBL4406880, “Design, synthesis, and bioactivity of dihydropyrimidine derivatives as kinesin spindle protein inhibitors” (Bioorg Med Chem, 2019)
